PG9 binder: PG9 antibody binding by small molecule | TR-FRET gp120-PG9 antibody binding | inhibition, % at 6.7 µM | hit rate 0.43% among 360,000 | AID 624416; in the data active means inhibition above about 8.5%
NR2E3 ag-1: agonists of human NR2E3 nuclear receptor | Q9Y5X4 | CHO-S Gal4-NCOR/VP16-NR2E3 two-hybrid, luciferase | inhibition of corepressor binding, % at 3.98 µM | hit rate 0.35% among 360,000 | AID 602229;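 active means inhibition above the mean of all tested compounds plus 3 SD, cut at about 70% in these data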;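 further: higher means lower luciferase signal from less NR2E3 corepressor binding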
NR2E3 ag-2: NR2E3 (human) agonism; Q9Y5X4; GST-NR2E3/biotin-RetCOR TR-FRET, 1536-well; inhibition of corepressor binding, % at 4.78 µM; hit rate 0.12% among 320,000; AID 2300;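 active means percent inhibition above the cutoff of mean plus 3 SD of all tested compounds, set per screening campaign, cut at about 20% in these data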
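Material: NR2E3–RetCOR corepressor complex / Incubation: Compound–protein incubation for 5 h at 4 °C / Dosing: compound at 4.8 µM, single dose / Detection: time-resolved FRET / Benchmarks: high control biotin, low control 0.6% DMSO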
NR1D1 modulator: modulates human Rev-erb alpha binding to DNA | Rev-erbα–FITC-DNA binding, fluorescence polarization, 90 min | activity, % at 10 µM | hit rate 0.79% among 370,000 | AID 1259318;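 active means activity above about 14%, limit read from the data; passing the limit was not always enough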
Target sequence (P20393 whole entry, looked up): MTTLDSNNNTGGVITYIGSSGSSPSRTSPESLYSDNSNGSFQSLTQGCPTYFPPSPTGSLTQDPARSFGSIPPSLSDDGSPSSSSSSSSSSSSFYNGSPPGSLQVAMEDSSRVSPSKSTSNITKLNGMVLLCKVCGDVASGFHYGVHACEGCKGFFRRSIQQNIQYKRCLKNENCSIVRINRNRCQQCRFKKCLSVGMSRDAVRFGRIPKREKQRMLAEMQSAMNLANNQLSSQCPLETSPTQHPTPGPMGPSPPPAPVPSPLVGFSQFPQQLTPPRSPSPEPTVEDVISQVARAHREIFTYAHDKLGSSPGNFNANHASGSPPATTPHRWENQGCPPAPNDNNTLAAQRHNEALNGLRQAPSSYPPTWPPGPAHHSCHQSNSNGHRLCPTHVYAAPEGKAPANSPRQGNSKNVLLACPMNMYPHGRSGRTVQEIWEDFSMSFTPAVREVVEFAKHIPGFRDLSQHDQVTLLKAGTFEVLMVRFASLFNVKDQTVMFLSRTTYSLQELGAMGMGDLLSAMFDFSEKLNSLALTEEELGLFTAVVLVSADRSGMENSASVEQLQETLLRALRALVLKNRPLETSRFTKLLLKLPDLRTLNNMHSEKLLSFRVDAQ
Rev-erbA confirm: confirmation of modulators of human Rev-erb alpha DNA binding | shares compounds with NR1D1 modulator | Rev-erb alpha FITC-DNA binding, fluorescence polarization, 90 min | activation, % at 25 µM | hit rate 61% among 3,000;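 active means activation at or above a set limit, or at least 3 SD above the negative control mean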
RORg DNA counter: RORgamma DNA-binding activity, dose-response counter-screen; shares compounds with NR1D1 modulator; purified RORgamma protein-FITC-DNA binding, fluorescence polarization; IC50, µM; hit rate 8% among 910;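 active means Compounds whose fitted half-maximal concentration for disrupting protein-DNA binding is below 10 micromolar; the record names Rev-erb in its text, so the target is in doubt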
Large screens that a line does not name were inactive (follow-up assays come after a bar, where shown); ! = not active in a repeat. Hits are enriched below; roughly 1.4% of the tested compounds scored in any of these assays.

CC(C)OC(=O)c1ccc(NC(=O)c2cccc(-n3cnnn3)c2)cc1	none
CC(C)c1cc(Br)ccc1OCCN1C(=O)NC(C)(C)C1=O	NR1D1 modulator 14 | Rev-erbA confirm inactive
O=C(CCn1c(=S)[nH]c2cc3c(cc2c1=O)OCO3)NCCc1ccccc1Cl	NR1D1 modulator 23 (no result: NR2E3 ag-2) | Rev-erbA confirm 13
COc1cc(CNc2nc(C)c([N+](=O)[O-])c(C)c2C#N)cc(OC)c1	none
COc1cc(OC)cc(C(=O)Nc2ccc(S(=O)(=O)Nc3ccccn3)cc2)c1	NR1D1 modulator 24.6 | Rev-erbA confirm inactive
Cc1ccc(C)c(CN2C(=O)C3CCCN3c3ccc(C#N)cc32)c1 (centres undefined)	NR1D1 modulator 48.8 | Rev-erbA confirm 35.9
COc1ccc(S(=O)(=O)NC(=O)C2(C)CCN2C(=O)C2(c3ccc(Cl)cc3)CCC2)cc1 (centres undefined)	none (no result: NR2E3 ag-2)
C=CCOc1ccc(C2C(C(=O)c3cccs3)=C(O)C(=O)N2c2nnc(C)s2)cc1 (centres undefined)	NR1D1 modulator 33.5 | Rev-erbA confirm 53.9 | RORg DNA counter inactive
CCCCOc1ncnc2c1[nH]c1ccc(OCC)cc12	none
CCc1ccc(-c2cc(C(F)(F)F)n3nc(C(=O)Nc4cnn(Cc5ccccc5C)c4)cc3n2)s1	NR1D1 modulator 37.0 | Rev-erbA confirm inactive
COc1ccc2cc(/C=N/NC(=O)c3c(Cl)cnn3C)c(Cl)nc2c1	NR1D1 modulator 24 | Rev-erbA confirm inactive
O=C(C(=O)N1CCOCC1)c1cn(CC(=O)N2CCc3ccccc3C2)c2ccccc12	none
Cc1ccc(CNc2nc(NC(C)C)nc3ccsc23)c(C)c1	none (no result: NR2E3 ag-2)
O=C(Nc1ccccc1)Nc1n[nH]c2nnc(-c3ccccc3)c(-c3ccccc3)c12	none
CC/C(=N\NC(=S)Nc1cccc(C)c1)c1ccccc1	none
CCCNC(=O)C[C@H]1CC[C@H]2[C@@H](COc3ccc(NC(=O)Nc4ccc(C#N)cc4)cc3C(=O)N2C)O1	NR1D1 modulator 35.6 (no result: PG9 binder, NR2E3 ag-1, NR2E3 ag-2) | Rev-erbA confirm 18.8
CCNC(=O)C[C@H]1CC[C@H]2[C@@H](COc3ccc(NC(=O)Nc4ccccc4)cc3C(=O)N2C)O1	NR1D1 modulator 33.9 (no result: PG9 binder, NR2E3 ag-1, NR2E3 ag-2) | Rev-erbA confirm 13.1
O=C(NCCCN1CCOCC1)c1ccc2c(c1)N(Cc1ccc(F)cc1)CCS2	none
O=C(Sc1cccc2cccnc12)c1ccc(F)cc1	none (no result: NR2E3 ag-1, NR2E3 ag-2)
Cc1ccc2nc(SCC(=O)Nc3ccccc3N3CCOCC3)c(C#N)cc2c1	NR1D1 modulator 28 | Rev-erbA confirm 18
Cc1ccc(-n2c3nc(=O)[nH]c(=O)c-3cc3cc([N+](=O)[O-])ccc32)cc1	none
COC(=O)c1c(S(N)(=O)=O)c2ccccc2n1C	none
Cc1nn(-c2ccc(F)cc2)c2nc(N)c(C#N)c(-c3ccc(O)c(O)c3)c12	none (no result: NR2E3 ag-2)
CCCCCCc1nc2nc(Cl)c(Cl)nc2[nH]1	NR1D1 modulator 21.7 (no result: NR2E3 ag-2) | Rev-erbA confirm inactive
COc1ccc(C(=O)Nc2ccc(C(=O)Nc3cccnc3)cc2)cc1	NR1D1 modulator 25.9 | Rev-erbA confirm 23.9
COc1cc(/C=N/NC(=O)c2cc(C3CC3)[nH]n2)ccc1O	none
CCN(CC)c1ccc(/C=C2\C(=N)N3N=C(CC(=O)N4CCOCC4)SC3=NC2=O)cc1	NR1D1 modulator 37 | Rev-erbA confirm 22
Cc1ccc2nc(SCC(=O)N3N=C(c4cccs4)CC3c3ccc(F)cc3)nc(=O)n2c1 (centres undefined)	none (no result: NR2E3 ag-2)
CCCNC(=O)C(Cc1ccccc1)NS(=O)(=O)c1cccc2nsnc12 (centres undefined)	none
CCc1cc2cc3c(cc2nc1SCC(=O)OC(C)C)OCO3	none
COc1ccc(NC(=O)NNC(=O)COc2ccc3cc(Br)ccc3c2)cc1	NR1D1 modulator 16 (no result: NR2E3 ag-2) | Rev-erbA confirm inactive
COc1ccc(NC(=O)c2cc(-c3cc(C)cc(C)c3O)n[nH]2)cc1Cl	none
Cc1ccc(-c2nc(SCC(=O)Nc3cc(C)on3)c3c(=O)n(C)c(=O)n(C)c3n2)cc1	NR1D1 modulator 24 | Rev-erbA confirm 18
CC/C(=C(/CC)c1ccc(O)cc1)c1ccc(O)cc1	NR1D1 modulator 31! | Rev-erbA confirm 34
CN(C)C(=O)CCc1nc(-c2ccc(C(C)(C)C)cc2)no1	none
COc1cc(NS(=O)(=O)c2ccc(N/C=C\C(=O)c3ccc(C)cc3)cc2)nc(OC)n1	none
O=C1c2ccccc2NC(c2ccc(-c3ccccc3F)o2)N1O (centres undefined)	NR1D1 modulator 23.7 | Rev-erbA confirm 20.7
Cc1nc(SCCOc2ccc(F)cc2)c2ccccc2n1	none
CC(=O)N1CCN(S(=O)(=O)c2cccc(C(=O)NC3CCCC3)c2)CC1	none
COc1ccc(Nc2nc(N)nc(CSc3nccn3C)n2)cc1	none
Cc1ccsc1C(=O)NNC(=O)c1cccc(S(=O)(=O)N2CCCC2)c1	NR1D1 modulator 18 | Rev-erbA confirm inactive
Cc1oc(-c2ccccc2Cl)nc1CSc1nc2c(c(=O)[nH]1)CCC2	none
Cc1ccc(-c2nnc(N3CCN(C(=O)CN4C(=O)c5ccccc5C4=O)CC3)c3ccccc23)cc1	NR1D1 modulator 25 | Rev-erbA confirm inactive
CC(=O)c1cccc(NC(=O)CCn2c(=S)oc3ccccc32)c1	NR1D1 modulator 29.3 | Rev-erbA confirm inactive
CCCCN(C(=O)c1ccco1)c1nnc(-c2cc(OC)c(OC)c(OC)c2)s1	NR1D1 modulator 99 | Rev-erbA confirm inactive
CCn1cc(C(=O)O)c(=O)c2cnc(N3CCN(C(=S)NC(=O)c4ccc(Cl)cc4)CC3)nc21	none (no result: PG9 binder, NR2E3 ag-1, NR1D1 modulator)
O=C(NC1Cc2ccccc2C1)c1cc(COc2ccc(F)cc2Cl)on1	none
C/C(=N\NC(=O)c1ccc(Cl)cc1)c1ccccn1	none
COc1cc2c3nnc(-c4ccc(F)cc4)c-3cn(Cc3ccccc3F)c2cc1OC	NR1D1 modulator 21 (no result: NR2E3 ag-2) | Rev-erbA confirm 39 | RORg DNA counter inactive
O=C(Cn1c(C(=O)NCc2ccco2)cc2sccc21)c1ccccc1	none (no result: PG9 binder)
Cc1ccc(CNCCCn2cnc(C(=O)Nc3ccc(C)c(C)c3)n2)o1	none (no result: NR2E3 ag-2)
COc1ccc(C#Cc2ccc(C3=CC(=O)CC(C)(C)C3=O)cc2)cc1	NR1D1 modulator 153.0 (no result: NR2E3 ag-2) | Rev-erbA confirm 50.8 | RORg DNA counter inactive
Fc1cccc(-c2nnn3c2nc(Cl)c2ccccc23)c1	NR1D1 modulator 90 (no result: NR2E3 ag-2) | Rev-erbA confirm 19
CCOc1ccc(NC(=O)c2sc(NC(C)=O)c(C(=O)OC)c2C)cc1	NR1D1 modulator 31 | Rev-erbA confirm inactive
Cc1ccc(NC(=S)NCCSc2ccc(Cl)cc2)cc1	none
O=C(CN1C(=O)c2ccccc2C1=O)N1CCN(c2nnc(-c3ccccc3)c3ccccc23)CC1	NR1D1 modulator 29 | Rev-erbA confirm inactive
O=C1CSC(c2ccccc2)N1Nc1nc(N2CCOCC2)nc(N2CCOCC2)n1 (centres undefined)	NR1D1 modulator 22 | Rev-erbA confirm inactive
Clc1cccc(CON/C=N/c2ncnc3sccc23)c1	none
Cc1ccc(C(=O)CSc2cnc3ccccc3n2)cc1C	NR1D1 modulator 30 | Rev-erbA confirm inactive
CC(Sc1nnc(-c2ccccc2F)n1C1CC1)C(=O)NC(N)=O (centres undefined)	none
Nc1nc2ccc(Cl)cc2cc1C(=O)NCc1ccccc1Br	none (no result: PG9 binder, NR2E3 ag-1, NR2E3 ag-2)
CN1CCN(C(=O)c2ccc3c(c2)N(Cc2cccc(Cl)c2)C(=O)c2ccccc2S3(=O)=O)CC1	none
